Laboratory results published in article PMC5599994 (Clinical Pharmacology in Drug Development, 2017).
Several values for one entry are separate records, joined by “and”; a condition that tells them apart may be missing. Identical values can stand only once.

What was measured:
[1] = assay type: in vivo, human; settings: plasma; midazolam 7.5 mg oral single dose alone, day 1
CYP3A4 = assay: Clinical drug-drug interaction: ratio; assay type: in vivo, human; settings: (midazolam + tenapanor)/midazolam; tenapanor 15 mg twice daily; healthy volunteers
CYP2B6 mRNA = assay: CYP mRNA induction in HepaRG cell cultures; assay type: in vitro ADME, human; settings: 24 hours; for maximal increase in CYP2B6 mRNA levels relative to vehicle control: positive controls
Safety and tolerability = assay type: in vivo, human
CYP1A2 = biological target: T1, CYP1A2 (Homo sapiens, UniProt P05177); assay: Reversible CYP inhibition in human liver microsomes, phenacetin marker; assay type: in vitro ADME; settings: probe phenacetin 30 μM (paracetamol formation)
T1 sequence (P05177 1-516): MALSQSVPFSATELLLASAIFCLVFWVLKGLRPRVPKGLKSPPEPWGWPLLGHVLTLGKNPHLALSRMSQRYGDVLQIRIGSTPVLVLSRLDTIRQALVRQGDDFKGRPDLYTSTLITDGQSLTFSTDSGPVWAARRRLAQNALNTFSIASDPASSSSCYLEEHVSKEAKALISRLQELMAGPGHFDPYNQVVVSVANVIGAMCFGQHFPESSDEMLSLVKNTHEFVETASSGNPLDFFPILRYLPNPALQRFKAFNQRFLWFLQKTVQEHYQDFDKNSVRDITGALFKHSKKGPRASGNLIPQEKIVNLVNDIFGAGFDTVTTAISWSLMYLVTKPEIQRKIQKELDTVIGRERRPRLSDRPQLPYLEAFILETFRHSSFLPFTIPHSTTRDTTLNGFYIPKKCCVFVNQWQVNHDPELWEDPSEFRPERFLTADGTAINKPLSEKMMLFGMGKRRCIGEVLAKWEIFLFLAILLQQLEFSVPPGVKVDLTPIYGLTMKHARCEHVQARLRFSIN
How it was run: (§1)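 A cocktail at or below KM was incubated 5 min at 37°C with NADPH in 150-donor pooled human liver microsomes: phenacetin 30 μM (CYP1A2), diclofenac 10 μM (CYP2C9), (S)-mephenytoin 35 μM (CYP2C19), bufuralol 5 μM (CYP2D6), midazolam 3 μM (CYP3A4/5). Test compound was run at 0.1–30 μM (six levels), in triplicate. TCA quench, then LC-MS/MS (MRM) of metabolites. IC50 was fitted from % of DMSO-control activity versus log concentration; inhibition only at top concentration was reported as >30 μM.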

CYP2B6 = biological target: T2, CYP2B6 (Homo sapiens, UniProt P20813); assay: Reversible CYP inhibition in human liver microsomes, bupropion marker; assay type: in vitro ADME
T2 sequence (P20813 1-491): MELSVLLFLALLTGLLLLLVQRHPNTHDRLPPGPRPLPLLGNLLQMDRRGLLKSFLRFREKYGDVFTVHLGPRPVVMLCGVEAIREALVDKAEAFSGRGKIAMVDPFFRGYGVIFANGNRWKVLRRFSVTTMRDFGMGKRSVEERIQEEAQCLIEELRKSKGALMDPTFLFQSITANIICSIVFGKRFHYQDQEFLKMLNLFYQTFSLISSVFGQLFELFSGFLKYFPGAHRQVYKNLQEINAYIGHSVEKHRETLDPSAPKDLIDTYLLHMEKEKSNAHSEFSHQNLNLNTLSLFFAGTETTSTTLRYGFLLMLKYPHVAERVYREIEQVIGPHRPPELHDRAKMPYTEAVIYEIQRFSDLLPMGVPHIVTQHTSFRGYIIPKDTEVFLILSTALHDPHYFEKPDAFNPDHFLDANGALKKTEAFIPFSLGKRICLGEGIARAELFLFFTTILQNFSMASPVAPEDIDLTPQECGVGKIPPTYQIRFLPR
How it was run: (§2)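 Pooled human liver microsomes (150 donors) with NADPH, 10 min at 37°C, using a substrate cocktail at or below KM: bupropion 80 μM (CYP2B6), amodiaquine 2 μM (CYP2C8), nifedipine 25 μM. Test compound was run at six levels, 0.1–30 μM, in triplicate. TCA quench, then metabolite by LC-MS/MS (MRM). IC50 came from a fit of % DMSO-control activity against log concentration; inhibition only at 30 μM was reported as >30 μM.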

CYP2C8 = biological target: T3, CYP2C8 (Homo sapiens, UniProt P10632); assay: Reversible CYP inhibition in human liver microsomes, amodiaquine marker; assay type: in vitro ADME
T3 sequence (P10632 1-490): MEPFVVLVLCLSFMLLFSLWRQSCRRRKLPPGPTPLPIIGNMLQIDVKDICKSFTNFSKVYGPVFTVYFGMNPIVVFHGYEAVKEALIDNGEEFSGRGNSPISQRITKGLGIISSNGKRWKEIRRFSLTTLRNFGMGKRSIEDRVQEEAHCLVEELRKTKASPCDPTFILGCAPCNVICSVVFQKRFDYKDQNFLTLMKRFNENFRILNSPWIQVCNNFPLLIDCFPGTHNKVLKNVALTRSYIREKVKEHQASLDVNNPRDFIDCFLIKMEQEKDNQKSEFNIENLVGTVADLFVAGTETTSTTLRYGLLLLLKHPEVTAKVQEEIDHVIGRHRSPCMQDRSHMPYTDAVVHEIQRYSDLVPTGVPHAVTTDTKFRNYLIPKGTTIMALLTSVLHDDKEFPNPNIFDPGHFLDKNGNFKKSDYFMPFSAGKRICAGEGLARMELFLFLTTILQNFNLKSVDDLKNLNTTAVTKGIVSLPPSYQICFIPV
How it was run: as §2

CYP2C9 = CYP2C9 (Homo sapiens, UniProt P11712); assay: Reversible CYP inhibition in human liver microsomes, diclofenac marker; assay type: in vitro ADME
Sequence of CYP2C9 (P11712 whole entry): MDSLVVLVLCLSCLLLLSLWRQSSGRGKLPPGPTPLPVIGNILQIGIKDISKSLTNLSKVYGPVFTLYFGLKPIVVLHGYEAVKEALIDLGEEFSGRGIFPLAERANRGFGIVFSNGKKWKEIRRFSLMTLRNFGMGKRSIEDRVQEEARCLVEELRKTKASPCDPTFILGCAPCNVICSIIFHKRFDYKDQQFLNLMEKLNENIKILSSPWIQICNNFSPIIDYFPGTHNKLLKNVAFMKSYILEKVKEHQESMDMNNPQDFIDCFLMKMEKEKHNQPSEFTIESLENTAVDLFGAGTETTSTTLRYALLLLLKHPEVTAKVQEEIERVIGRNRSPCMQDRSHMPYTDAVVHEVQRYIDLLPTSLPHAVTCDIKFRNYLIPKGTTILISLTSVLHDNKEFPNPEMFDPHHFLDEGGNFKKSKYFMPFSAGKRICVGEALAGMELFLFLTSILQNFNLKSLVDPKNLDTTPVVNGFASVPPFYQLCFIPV
How it was run: as §1

CYP2C19 = CYP2C19 (Homo sapiens, UniProt P33261); assay: Reversible CYP inhibition in human liver microsomes; assay type: in vitro ADME
Sequence of CYP2C19 (P33261 whole entry): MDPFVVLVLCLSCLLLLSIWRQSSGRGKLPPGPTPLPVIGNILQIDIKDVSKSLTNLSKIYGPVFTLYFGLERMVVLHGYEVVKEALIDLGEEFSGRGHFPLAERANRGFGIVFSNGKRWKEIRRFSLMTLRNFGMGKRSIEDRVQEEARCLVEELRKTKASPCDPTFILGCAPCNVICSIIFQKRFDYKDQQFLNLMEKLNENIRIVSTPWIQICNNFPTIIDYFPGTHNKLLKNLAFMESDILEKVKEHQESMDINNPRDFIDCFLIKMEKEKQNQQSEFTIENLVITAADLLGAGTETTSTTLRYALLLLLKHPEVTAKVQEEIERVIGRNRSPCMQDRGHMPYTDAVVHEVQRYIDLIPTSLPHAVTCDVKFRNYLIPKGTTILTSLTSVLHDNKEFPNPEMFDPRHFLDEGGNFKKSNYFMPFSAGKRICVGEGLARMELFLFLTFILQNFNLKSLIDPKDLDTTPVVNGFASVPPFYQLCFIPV
How it was run: as §1

CYP2D6 = CYP2D6 (Homo sapiens, UniProt P10635); assay: Reversible CYP inhibition in human liver microsomes, bufuralol marker; assay type: in vitro ADME
Sequence of CYP2D6 (P10635 whole entry): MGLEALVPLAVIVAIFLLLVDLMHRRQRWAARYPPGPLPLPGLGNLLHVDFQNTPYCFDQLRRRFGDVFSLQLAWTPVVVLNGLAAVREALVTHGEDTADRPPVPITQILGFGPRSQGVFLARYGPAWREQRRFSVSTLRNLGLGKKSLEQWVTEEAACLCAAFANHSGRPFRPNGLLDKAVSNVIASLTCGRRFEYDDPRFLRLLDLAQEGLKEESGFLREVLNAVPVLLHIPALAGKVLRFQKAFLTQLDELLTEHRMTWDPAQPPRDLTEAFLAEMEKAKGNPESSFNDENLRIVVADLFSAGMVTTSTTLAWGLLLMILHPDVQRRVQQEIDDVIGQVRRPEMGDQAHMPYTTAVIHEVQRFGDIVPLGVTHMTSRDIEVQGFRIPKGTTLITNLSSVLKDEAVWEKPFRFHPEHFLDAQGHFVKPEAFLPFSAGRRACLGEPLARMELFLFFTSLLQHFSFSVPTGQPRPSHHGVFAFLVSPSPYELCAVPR
How it was run: as §1

CYP3A4/5 = assay type: in vitro ADME; settings: human, human liver microsomes, probe midazolam 3 μM (1-OH-midazolam formation)
How it was run: as §1

CYP1A2 mRNA = assay: CYP mRNA induction in HepaRG cell cultures; assay type: in vitro ADME, human; settings: 24 hours
HepaRG cells = assay: Cytotoxicity in the HepaRG induction experiments; assay type: cell-based, human
CYP3A4 mRNA = settings: HepaRG, 24 hours
[2] = patients with CKD stage 5D on dialysis; in 387 of 390 serum samples; cited from earlier work
[3] = concentrations of up to 20 μM, all experiments
[4] = tenapanor 15 mg twice daily alone

OCc1ncc2n1-c1ccc(Cl)cc1C(c1ccccc1F)=NC2 [1‐OH‐midazolam]
AUC0-t, arithmetic mean (SD) [1]: 52.1 (29.7) ng·h/mL | AUC0-t, geometric mean (GCV%) [1]: 47.2 (43.1) ng·h/mL | AUC, arithmetic mean (SD) [1]: 54.1 (31.6) ng·h/mL | AUC, geometric mean (GCV%) [1]: 48.8 (43.6) ng·h/mL | Cmax, arithmetic mean (SD) [1]: 26.6 (12.0) ng/mL | Cmax, geometric mean (GCV%) [1]: 24.1 (47.8) ng/mL | t1/2, arithmetic mean (SD) [1]: 5.14 (2.22) h | t1/2, geometric mean (GCV%) [1]: 4.64 (50.0) h | tmax, median (range) [1]: 0.50 (0.25‐0.55) h | AUC0-t ratio (90%CI), geometric least-squares means (CYP3A4): 110 (104‐116) % | AUC ratio (90%CI), geometric least-squares means (CYP3A4): 110 (103‐116) % | Cmax ratio (90%CI), geometric least-squares means (CYP3A4): 103 (87.2‐122) %

Cc1ncc2n1-c1ccc(Cl)cc1C(c1ccccc1F)=NC2O (centres unmarked) [4‐OH‐midazolam]
AUC0-t, arithmetic mean (SD) [1]: 5.65 (1.50) ng·h/mL | AUC0-t, geometric mean (GCV%) [1]: 5.47 (26.9) ng·h/mL | AUC, arithmetic mean (SD) [1]: 6.14 (1.56) ng·h/mL | AUC, geometric mean (GCV%) [1]: 5.96 (25.3) ng·h/mL | Cmax, arithmetic mean (SD) [1]: 2.11 (0.757) ng/mL | Cmax, geometric mean (GCV%) [1]: 1.99 (37.6) ng/mL | t1/2, arithmetic mean (SD) [1]: 2.48 (0.820) h | t1/2, geometric mean (GCV%) [1]: 2.37 (30.2) h | tmax, median (range) [1]: 0.50 (0.25‐1.02) h | AUC0-t ratio (90%CI), geometric least-squares means (CYP3A4): 106 (99.1‐113) % | AUC ratio (90%CI), geometric least-squares means (CYP3A4): 105 (98.7‐111) % | Cmax ratio (90%CI), geometric least-squares means (CYP3A4): 105 (90.5‐122) %

Clc1ccc(-c2nc3sccn3c2C=NOCc2ccc(Cl)c(Cl)c2)cc1 [CITCO, 6‐[4‐chlorophenyl]imidazo[2,1‐b][1,3]thiazole‐5‐carbaldehyde O‐[3,4‐dichlorobenzyl]oxime]
maximal increase in CYP2B6 mRNA levels relative to vehicle control (CYP2B6 mRNA): 13.2 fold

Cc1ncc2n1-c1ccc(Cl)cc1C(c1ccccc1F)=NC2 [Midazolam, midazolam, reference compound]
tmax, median (range) [1]: 0.50 (0.25‐0.55) h | AUC0-t ratio (90%CI), geometric least-squares means (CYP3A4): 106 (100‐113) % | AUC ratio (90%CI), geometric least-squares means (CYP3A4): 107% and 107 (101‐113) % | Cmax ratio (90%CI), geometric least-squares means (CYP3A4): 104% and 104 (89.6‐122) % | somnolence (Safety and tolerability; healthy volunteers): 27/28 | volunteers reporting at least 1 AE (Safety and tolerability; healthy volunteers): 27/28

CN1Cc2c(Cl)cc(Cl)cc2[C@H](c2cccc(S(=O)(=O)NCCOCCOCCNC(=O)NCCCCNC(=O)NCCOCCOCCNS(=O)(=O)c3cccc([C@@H]4CN(C)Cc5c(Cl)cc(Cl)cc54)c3)c2)C1 [Tenapanor]
IC50 at 5 min (CYP1A2): > 30 µM | IC50 (CYP2B6): 15.4 ± 7.5 µM | IC50 (CYP2C8): 10.4 ± 3 µM | IC50 (CYP2C9): 14.2 ± 3.2 µM | IC50 (CYP2C19): > 30 µM | Tenapanor IC50 (n = 3) (CYP2C19; human liver microsomes, S-mephenytoin 35 μM to 4-OH-mephenytoin): No IC50 could be determined | IC50 (CYP2D6): 3.26 ± 0.54 µM | IC50 at 5 min (CYP3A4/5): 0.402 ± 0.032 µM | induction of CYP1A2 mRNA expression (CYP1A2 mRNA; [3]): did not induce | induction of CYP2B6 mRNA expression (CYP2B6 mRNA; [3]): did not induce | cytotoxicity to HepaRG cells (HepaRG cells; 20 μM): not | cytotoxicity to HepaRG cells (HepaRG cells; 50 μM): cytotoxic | volunteers reporting at least 1 AE (Safety and tolerability; healthy volunteers): 9/27 | abdominal pain (Safety and tolerability; [4]): 1 n | abnormal gastrointestinal sounds (Safety and tolerability; [4]): 2 n | defecation urgency (Safety and tolerability; [4]): 1 n | dizziness (Safety and tolerability; [4]): 2 n | hypertrophy of tongue papillae (Safety and tolerability; [4]): 1 n | gastrointestinal disorders (Safety and tolerability; tenapanor 15 mg twice daily alone, of the 9 volunteers who reported AEs): 5 volunteers | CYP3A4 mRNA induction as % of the positive control response (CYP3A4 mRNA; 1 of 4 experiments): 16.8% | induction of CYP3A4 mRNA expression (CYP3A4 mRNA; 1 of 4 experiments): up to 5.85 fold | influence on CYP3A4 mRNA levels (CYP3A4 mRNA; 3 of 4 experiments): not observed to influence | serum tenapanor [2]: below the limit of quantification

COc1ccc2[nH]c([S+]([O-])Cc3ncc(C)c(OC)c3C)nc2c1 (centres unmarked) [omeprazole, reference compound]
maximal increase in CYP1A2 mRNA levels relative to vehicle control (CYP1A2 mRNA; positive control): 32.0 fold

CCC1(c2ccccc2)C(=O)NC(=O)NC1=O [phenobarbital]
maximal increase in CYP2B6 mRNA levels relative to vehicle control (CYP2B6 mRNA): 17.0 fold
